# Measured values as given in article PMC8154590 (The Journal of antibiotics, 2021).
# Structures can show the parent of a compound that is named as a salt.
# System: M. smegmatis 70S ribosome (spectinomycin site: helix-34 of 16S rRNA and RpsE protein)
# Experiment: cell-free translation, luciferase read-out
# Type: biochemical, Mycolicibacterium smegmatis
# Settings: purified 70S ribosomes, firefly luciferase mRNA
# Summary of the method: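 Purified M. smegmatis 70S ribosomes were used in translation reactions programmed with firefly luciferase mRNA that was transcribed in vitro with T7 RNA polymerase. Inhibition was read as loss of luciferase activity. IC50 was taken as the drug concentration that inhibits luciferase activity by 50%.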
row,SMILES,Ribosome translation inhibition IC50
1,"CN[C@@H]1[C@H](O)[C@H](NC)[C@H]2O[C@@]3(O)C(=O)C[C@@H](C)O[C@H]3O[C@@H]2[C@@H]1Cl [compound 8, 6-Epi-chloro-6-deoxyspectinomycin dihydrochloride]",54.7 mg/L
2,"CN[C@H]1C[C@@H](NC)[C@H](O)[C@H]2O[C@@H]3O[C@H](C)CC(=O)[C@]3(O)O[C@@H]21 [compound 9, 2-Deoxyspectinomycin dihydrochloride]",> 60 mg/L
3,"CN[C@H]1C[C@@H](NC)[C@H](O)[C@H]2O[C@@H]3O[C@H](C)C[C@@H](NC(=O)Cc4ccccn4)[C@]3(O)O[C@@H]21 [compound 10, 2-Deoxy-3’-deoxy-3’-dihydro-3’(R)-[(pyridin-2-yl)acetylamino]spectinomycin dihydrochloride]",10.2 mg/L
4,"CN[C@H]1[C@@H](O)[C@@H](NC)C[C@H]2O[C@@H]3O[C@H](C)C[C@@](O)(CNCc4ccc(F)cc4)[C@]3(O)O[C@H]12 [compound 7, 6-Deoxy-3’-dihydro-3’(R)-[(4-fluorobenzyl)aminomethyl]spectinomycin trihydrochloride]",23.3 mg/L
5,"CN[C@@H]1[C@H](O)[C@H](NC)[C@H]2O[C@@]3(O)C(=O)C[C@@H](C)O[C@H]3O[C@@H]2[C@H]1O [compound 1, Spectinomycin]",0.36 mg/L
